“And” between values parts separate entries of the source, which are not always exact repeats. Equal values may be shown once.
Test system: HEK-293T
Assay: Multiplex assay against HEK293T
Type: toxicity, cell-based
Details: human
In short: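 Live cells were stained at seeding with Hoechst33342, BioTracker Green Microtubule Cytoskeleton Dye, MitoTracker Red and Annexin V Alexa Fluor 680. Following compound addition, they were imaged on a CQ1 microscope at 37°C and 5% CO2 and gated by CellPathfinder machine learning into Hoechst high-intensity objects or normal cells, with normal cells split into healthy, pyknosed or fragmented nuclei and pyknosed cells into mitotic or apoptotic. Tubulin, mitochondrial-mass and membrane-permeability phenotypes are per cents of healthy-nucleus cells.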

[1] = 12 h, 1 µM, compound concentration 1 uM
[2] = 12 h, 10 µM, compound concentration 10 uM
[3] = 24 h, 1 µM, compound concentration 1 uM
[4] = 24 h, 10 µM, compound concentration 10 uM
[5] = 48 h, 1 µM, compound concentration 1 uM
[6] = 48 h, 10 µM, compound concentration 10 uM

O=C(Nc1c[nH]nc1-c1nc2cc(CN3CCOCC3)ccc2[nH]1)NC1CC1 [AT-9283]
Population Apoptotic (%) [1]: 12.17% and 7.08% | Population Fragmented Nuclei (%) [1]: 0.89% and 3.5% | Population Healthy Nuclei (%) [1]: 48% and 17.48% | Population Hoechst High Intensity Objects (%) [1]: 0% | Population Membrane Permeable-Phenotype (%) [1]: 0.93% and 0% | Population Mitotic Cells (%) [1]: 87.83% and 92.92% | Population Normal (%) [1]: 100% | Population Pyknosed Nuclei (%) [1]: 51.11% and 79.02% | Total Cell Count [1]: 225 and 143 | Population Apoptotic (%) [2]: 9.66% and 13.57% | Population Fragmented Nuclei (%) [2]: 1.6% and 0.63% | Population Healthy Nuclei (%) [2]: 28% and 10.76% | Population Hoechst High Intensity Objects (%) [2]: 0% | Population Membrane Permeable-Phenotype (%) [2]: 0% and 11.76% | Population Mitotic Cells (%) [2]: 90.34% and 86.43% | Population Normal (%) [2]: 100% | Population Pyknosed Nuclei (%) [2]: 70.4% and 88.61% | Population Tubulin-Different-Phenotype (%) [2]: 20% and 35.29% | Total Cell Count [2]: 250 and 158 | Population Apoptotic (%) [3]: 21.74% and 12.8% | Population Fragmented Nuclei (%) [3]: 4.26% and 2.61% | Population Hoechst High Intensity Objects (%) [3]: 0.35% and 0% | Population Membrane Permeable-Phenotype (%) [3]: 0% and 4.17% | Population Mitochondria Different-Phenotype (%) [3]: 18.06% and 0% | Population Mitotic Cells (%) [3]: 78.26% and 87.2% | Population Normal (%) [3]: 99.65% and 100% | Population Pyknosed Nuclei (%) [3]: 40.78% and 81.7% | Population Tubulin-Different-Phenotype (%) [3]: 17.42% and 16.67% | Total Cell Count [3]: 283 and 153 | Population Apoptotic (%) [4]: 24.17% and 28.99% | Population Fragmented Nuclei (%) [4]: 0.37% and 0.67% | Population Hoechst High Intensity Objects (%) [4]: 0.37% and 0% | Population Membrane Permeable-Phenotype (%) [4]: 1.79% and 0% | Population Mitotic Cells (%) [4]: 75.83% and 71.01% | Population Normal (%) [4]: 99.63% and 100% | Population Pyknosed Nuclei (%) [4]: 78.73% and 92.62% | Population Tubulin-Different-Phenotype (%) [4]: 33.93% and 40% | Total Cell Count [4]: 269 and 149 | Population Apoptotic (%) [5]: 44.44% and 22.06% | Population Fragmented Nuclei (%) [5]: 2.23% and 0% | Population Healthy Nuclei (%) [5]: 80.17% and 46.03% | Population Hoechst High Intensity Objects (%) [5]: 0% and 0.79% | Population Membrane Permeable-Phenotype (%) [5]: 3.83% and 1.72% | Population Mitochondria Different-Phenotype (%) [5]: 49.13% and 22.41% | Population Mitotic Cells (%) [5]: 55.56% and 77.94% | Population Normal (%) [5]: 100% and 99.21% | Total Cell Count [5]: 358 and 127 | Population Apoptotic (%) [6]: 52.36% and 56.2% | Population Fragmented Nuclei (%) [6]: 1.67% and 2.67% | Population Hoechst High Intensity Objects (%) [6]: 0.83% and 0% | Population Membrane Permeable-Phenotype (%) [6]: 0% | Population Mitochondria Different-Phenotype (%) [6]: 88.89% and 55.56% | Population Mitotic Cells (%) [6]: 47.64% and 43.8% | Population Normal (%) [6]: 99.17% and 100% | Population Pyknosed Nuclei (%) [6]: 79.58% and 91.33% | Population Tubulin-Different-Phenotype (%) [6]: 24.44% and 55.56% | Total Cell Count [6]: 242 and 150

Cc1ccccc1C(=O)Nc1ccc(C(=O)N2CCCC(N(C)C)c3ccccc32)cc1.Cl (stereo not drawn)
Population Apoptotic (%) [1]: 18% and 53% | Population Fragmented Nuclei (%) [1]: 6% and 5% | Population Healthy Nuclei (%) [1]: 80% and 79% | Population Hoechst High Intensity Objects (%) [1]: 8% and 6% | Population Membrane Permeable-Phenotype (%) [1]: 0% | Population Mitochondria Different-Phenotype (%) [1]: 51% and 72% | Population Mitotic Cells (%) [1]: 81% and 46% | Population Normal (%) [1]: 91% and 93% | Population Pyknosed Nuclei (%) [1]: 12% and 14% | Population Tubulin-Different-Phenotype (%) [1]: 33% and 29% | Total Cell Count [1]: 519 and 412 | Population Apoptotic (%) [2]: 53% and 64% | Population Fragmented Nuclei (%) [2]: 6% and 8% | Population Healthy Nuclei (%) [2]: 70% and 72% | Population Hoechst High Intensity Objects (%) [2]: 8% and 15% | Population Membrane Permeable-Phenotype (%) [2]: 0% | Population Mitochondria Different-Phenotype (%) [2]: 74% and 82% | Population Mitotic Cells (%) [2]: 46% and 35% | Population Normal (%) [2]: 91% and 84% | Population Pyknosed Nuclei (%) [2]: 22% and 18% | Population Tubulin-Different-Phenotype (%) [2]: 60% and 61% | Total Cell Count [2]: 233 and 285 | Population Apoptotic (%) [3]: 31% and 30% | Population Fragmented Nuclei (%) [3]: 11% and 5% | Population Healthy Nuclei (%) [3]: 79% and 83% | Population Hoechst High Intensity Objects (%) [3]: 5% and 4% | Population Membrane Permeable-Phenotype (%) [3]: 0% | Population Mitochondria Different-Phenotype (%) [3]: 28% and 52% | Population Mitotic Cells (%) [3]: 68% and 69% | Population Normal (%) [3]: 94% and 95% | Population Pyknosed Nuclei (%) [3]: 8% and 11% | Population Tubulin-Different-Phenotype (%) [3]: 17% and 19% | Total Cell Count [3]: 727 and 567 | Population Apoptotic (%) [4]: 41% and 44% | Population Fragmented Nuclei (%) [4]: 8% and 7% | Population Healthy Nuclei (%) [4]: 70% and 73% | Population Hoechst High Intensity Objects (%) [4]: 7% and 14% | Population Membrane Permeable-Phenotype (%) [4]: 0% | Population Mitochondria Different-Phenotype (%) [4]: 71% and 83% | Population Mitotic Cells (%) [4]: 58% and 55% | Population Normal (%) [4]: 92% and 85% | Population Pyknosed Nuclei (%) [4]: 21% and 18% | Population Tubulin-Different-Phenotype (%) [4]: 46% | Total Cell Count [4]: 268 and 285 | Population Apoptotic (%) [5]: 13% and 34% | Population Fragmented Nuclei (%) [5]: 13% and 10% | Population Healthy Nuclei (%) [5]: 78% and 82% | Population Hoechst High Intensity Objects (%) [5]: 2% and 4% | Population Membrane Permeable-Phenotype (%) [5]: 1% and 0% | Population Mitochondria Different-Phenotype (%) [5]: 24% and 30% | Population Mitotic Cells (%) [5]: 86% and 65% | Population Normal (%) [5]: 97% and 95% | Population Pyknosed Nuclei (%) [5]: 8% and 6% | Population Tubulin-Different-Phenotype (%) [5]: 17% and 14% | Total Cell Count [5]: 1095 and 722 | Population Apoptotic (%) [6]: 55% and 63% | Population Fragmented Nuclei (%) [6]: 10% and 9% | Population Healthy Nuclei (%) [6]: 69% and 77% | Population Hoechst High Intensity Objects (%) [6]: 6% | Population Membrane Permeable-Phenotype (%) [6]: 0% | Population Mitochondria Different-Phenotype (%) [6]: 69% and 72% | Population Mitotic Cells (%) [6]: 44% and 36% | Population Normal (%) [6]: 93% | Population Pyknosed Nuclei (%) [6]: 20% and 12% | Population Tubulin-Different-Phenotype (%) [6]: 49% and 41% | Total Cell Count [6]: 283 and 314
